# An excerpt weighted towards active compounds, which were near 1.9% of everything screened.
# LMPTP block: LMPTP (human) inhibition | P24666 | recombinant LMPTP-A, OMFP fluorogenic substrate, fluorescence intensity | inhibition, % at 20 µM | 0.22% of 360,000 active;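 active = compounds that cut the enzyme signal by at least half of the control window in the single-dose screen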;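 note: plate controls were DMSO wells with enzyme plus substrate for no effect and substrate without enzyme for full effect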
# Target sequence (P24666 whole entry, looked up): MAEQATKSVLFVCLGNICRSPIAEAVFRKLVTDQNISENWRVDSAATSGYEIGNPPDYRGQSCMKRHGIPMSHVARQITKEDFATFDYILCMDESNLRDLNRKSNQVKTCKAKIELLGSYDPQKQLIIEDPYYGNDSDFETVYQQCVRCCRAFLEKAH
#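 Test system: LMPTP-A phosphatase enzyme; input: 0.625 nM LMPTP-A final; reagent: OMFP substrate, 400 µM final; compound dosing: 20 µM single dose, 3% DMSO; incubation: 50 min dark incubation at room temperature; measured by: endpoint fluorescence intensity from OMFP dephosphorylation; measure: % inhibition relative to no-enzyme and uninhibited control wells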
# PP1 inh: counter-screen for PP5 inhibitors: inhibitors of human PP1-alpha. P62136. inhibition, % at 6.7 µM. purified PP1alpha, OMFP fluorescence. 0.9% of 320,000 active;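 active = inhibition above the mean inhibition of all tested compounds plus 3 SD, computed separately for each screening campaign, cut at about 15% in these data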
# Target sequence (P62136 whole entry, looked up): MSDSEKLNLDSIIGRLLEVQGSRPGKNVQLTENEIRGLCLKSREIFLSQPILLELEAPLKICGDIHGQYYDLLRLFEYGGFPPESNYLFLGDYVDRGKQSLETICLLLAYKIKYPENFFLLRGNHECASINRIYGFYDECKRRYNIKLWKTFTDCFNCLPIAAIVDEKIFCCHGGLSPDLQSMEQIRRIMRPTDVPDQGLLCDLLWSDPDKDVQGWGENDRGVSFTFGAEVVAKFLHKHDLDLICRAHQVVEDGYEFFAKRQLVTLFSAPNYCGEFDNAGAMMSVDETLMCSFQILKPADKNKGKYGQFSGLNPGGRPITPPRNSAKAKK
# PP5 primary: blocks human protein phosphatase 5 activity. P53041. purified PP5c, OMFP substrate fluorescence. inhibition, % at 6.7 µM. 0.18% of 320,000 active;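 active = inhibition above the campaign's mean inhibition across all tested compounds plus 3 SD, cut at about 9.5% in these data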;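 note: 0% = DMSO only and 100% = 100 µM cantharidin control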
# STEP inh: inhibitors of human striatal-enriched phosphatase STEP | inhibition, % at 20 µM | AID 588621 | recombinant STEP, OMFP fluorogenic substrate, fluorescence | 0.25% of 360,000 active;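 active = inhibition at 20 µM, scaled per plate between control wells, above about 37%, limit read from the data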;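 note: 0% = DMSO with enzyme and substrate and 100% = substrate only without enzyme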
#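 Material: STEP (striatal-enriched tyrosine phosphatase) enzyme, cell-free | Medium: 50 mM Bis-Tris pH 6.0 with 2.5 mM DTT and 0.005% Tween 20 | Read-out: Percent inhibition scaled to no-enzyme and uninhibited-enzyme controls, plate-pattern corrected | Signal: Fluorescence read at 480 nm ex / 540 nm em | Times: 20 min reaction, room temperature, in the dark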
# Scp-1 inhibitor: blocks human Scp-1 phosphatase activity; inhibition, % at 20 µM; AID 493091; Q9GZU7; Recombinant Scp1, phosphopeptide, malachite green phosphate absorbance; 0.88% of 340,000 active;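 active = inhibition above about 50% at 20 µM, limit read from the data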;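 note: plate controls were DMSO wells with enzyme for no effect and wells lacking enzyme for full effect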
# Target sequence (Q9GZU7 76-261 limits assumed): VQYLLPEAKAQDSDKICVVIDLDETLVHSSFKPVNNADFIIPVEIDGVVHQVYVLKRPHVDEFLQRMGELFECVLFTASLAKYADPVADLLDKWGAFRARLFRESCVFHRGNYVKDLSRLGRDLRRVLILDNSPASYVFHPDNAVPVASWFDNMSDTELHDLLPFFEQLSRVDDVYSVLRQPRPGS
#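 Incubation: 45 min enzyme reaction at room temperature / System: truncated SCP-1 phosphatase (76-261aa) / Reagent: Phospho 17-mer peptide substrate / Buffer or medium: Acidic Tris acetate buffer with magnesium and detergent / Signal: absorbance at 630 nm / Doses: one concentration, 20 µM, with 1.0% DMSO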
# Scp1 confirm: Scp-1 (human) inhibition, single-dose confirmed | 61% of 2,500 active | shares compounds with Scp-1 inhibitor | recombinant SCP-1 catalytic domain, phosphate release, malachite green absorbance | AID 540281 | inhibition, % at 20 µM;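 note: plate controls were DMSO with enzyme for no effect and buffer wells lacking enzyme for full effect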
# Scp-1 MG ctr: counter-screen for Scp-1 inhibitors: colorimetric interference; AID 540313; shares compounds with Scp-1 inhibitor; 2,500 tested, under 10 active; apparent inhibition (interference), % at 20 µM; Colorimetric interference counterscreen, malachite green absorbance 630 nm;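 note: compounds added after enzyme reaction finished so only phosphate colour detection is probed; plate controls were DMSO wells with completed Scp-1 reaction for no effect and substrate wells lacking enzyme for full effect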
# Scp1 DSF: binds human Scp-1, shifting its melting temperature; AID 540329; shares compounds with Scp-1 inhibitor; Recombinant SCP1, Sypro Orange thermal shift Tm; 25% of 1,500 active; thermal shift relative to vanadate control, % at 40 µM;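 active = substances whose mean melting-temperature shift, as a percentage of the reference inhibitor's shift, reaches about 5.3%, limit read from the data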;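 note: 0% = Tm of DMSO wells and 100% = Tm with sodium orthovanadate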
# * marks the source's active call; other numbers are inactive results; . = no result shown.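 Rule for the calls, unless noted: active = inhibition of at least 30% at 20 µM; inactive = the rest.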
SMILES,LMPTP block,PP1 inh,PP5 primary,STEP inh,Scp-1 inhibitor,Scp1 confirm,Scp-1 MG ctr,Scp1 DSF
Cc1ccc(C(=O)NNC(=O)c2ccc3ccccc3c2O)cc1,1,-1,1,11,75*,56*,-26,2
O=C(Nc1nnc(-c2cccs2)o1)c1cccc(F)c1,-1,1,2,2,-3,.,.,.
CCCCn1c(N)c(N(Cc2ccccc2OC)C(=O)c2cc(=O)[nH]c3ccccc23)c(=O)[nH]c1=O,-1,3,-3,-2,-1,.,.,.
C/C(CC(=O)Nc1cccc2c1CCCC2)=N\NC(=O)c1ccccc1N,-1,0,3,0,-11,.,.,.
O=C(Nc1cc([N+](=O)[O-])ccc1O)c1ccc2c(c1)C(=O)N(Cc1ccco1)C2=O,6,4,6,6,55*,25,-16,.
Cc1ccccc1NCC(=O)N=Nc1c(O)[nH]c2ccc([N+](=O)[O-])cc12,0,10,1,4,1,.,.,.
COC(C(=O)Nc1ccnn1C1CCN(Cc2ccc(C)o2)CC1)c1ccccc1 (stereo not drawn),1,.,.,-5,-1,.,.,.
Cc1c(NS(=O)(=O)c2ccc3c(c2)NC(=O)CC(=O)N3)cccc1[N+](=O)[O-],0,3,2,-1,-5,.,.,.
O=C1C=CC(=Nc2cccc3c2C(=O)c2ccccc2-3)O1,13,.,.,1,61*,-20,-22,.
COc1ccc(S(=O)(=O)NCCN2CCOCC2)cc1Br,-1,1,0,0,3,.,.,.
COc1ccc(/C=C/C(=O)NCC(=O)N=Nc2c(O)[nH]c3ccc([N+](=O)[O-])cc23)cc1,9,5,0,13,68*,25,-5,.
C[n+]1c(/C=C/c2ccc(O)cc2)ccc2ccccc21,3,6,3,0,51*,-20,-13,.
CCn1c(C)[n+](Cc2ccccc2)c2ccc(Cl)cc21,1,-3,1,-1,1,.,.,.
O=C(O)c1cccc(-c2ccc3c(c2)OCO3)c1,-1,-2,-1,0,-4,.,.,.
CCOc1ccc(S(=O)(=O)NCc2ccccc2Cl)cc1C(N)=O,-1,-2,0,-4,0,-21,-19,.
O=C(CCCCCCCCC(=O)N/N=C/c1ccco1)N/N=C/c1ccco1,0,3,2,2,51*,68*,-11,-7
COc1ccccc1-c1oc2ccccc2c1C#CC1(O)CCCCC1,1,.,.,-1,89*,8,-20,.
CCOC(=O)c1c(O)c2ccccc2oc1=O,-2,-4,-2,12,2,.,.,.
Cc1ccc(C(=O)N/C(=C\c2ccco2)C(=O)NCCN2CCOCC2)cc1,-2,-1,0,-1,75*,-18,-16,.
Clc1nnc(N/N=C/c2ccccc2)c2ccccc12,-1,-3,5,1,-4,.,.,.
CN(C)CCN(C(=O)c1ccc2ccccc2c1)c1nc2ccc(F)cc2s1,0,-3,-3,-5,3,.,.,.
C[N+]1(C2CCC3CCCC2C3O)CCCCC1 (stereo not drawn),0,2,3,-1,96*,78*,-21,-5
CCN1C(=NCC2CC2)N[C@@H](c2cccc(C(F)(F)F)c2)C(C(=O)OC)=C1C,0,-3,2,0,50*,-14,-13,.
COC(=O)c1sccc1NC(=O)CSc1ccccc1N,0,0,-3,-1,58*,-22,-19,.
CCOC(=O)CSc1[nH]c(=O)cc(C)c1C#N,-1,-2,0,-2,50*,-27,-22,.
SMILES,LMPTP block,PP1 inh,PP5 primary,STEP inh,Scp-1 inhibitor,Scp1 confirm,Scp-1 MG ctr,Scp1 DSF
O=S1(=O)CC(O)C(NCc2cccnc2)C1 (stereo not drawn),-1,0,0,0,19,.,.,.
CC(=O)Nc1ccc(NC(=O)C2CCCN(C(=O)c3ccc(Cl)cc3)C2)cc1 (stereo not drawn),0,0,-1,0,-5,.,.,.
Cc1cc(C)n(-c2ccc(C(=O)OCC(=O)Nc3ccc([N+](=O)[O-])cc3)cc2)n1,1,5,4,2,-8,.,.,.
N/C(=N/OC(=O)c1cccc([N+](=O)[O-])c1)c1cccc([N+](=O)[O-])c1,0,-6,1,4,95*,75*,-22,6.6*
O=C(Nc1sc2c(c1C(=O)O)CCC2)c1ccccc1,9,-1,0,23,58*,54*,-15,6.6*
O=C(Nc1cc2c(cc1Cl)OCCCO2)c1ccco1,0,1,1,1,50,-22,-22,.
CCN1C(=O)/C(=C\N2CCN(c3ccc(F)cc3)CC2)SC1=S,1,-6,5,2,0,.,.,.
CCOc1cccc(=O)c2c(C)n(CC(=O)c3ccccc3)c(C)c12,9,-1,1,2,2,.,.,.
O=C(O)/C=C/c1cnc2ccccc2c1,0,-3,1,0,55*,10,-13,.
CC(=O)c1c(C)[nH]c(C(=O)C(C)Sc2nnc(NC3CC3)s2)c1C (stereo not drawn),0,-6,0,-2,0,.,.,.
O=C(NNC(=O)c1ccccc1Br)c1ccc2nc[nH]c2c1,5,-9,-3,18,73*,66*,-10,3
CC1CCC2(CC1)NC(=O)N(CC(=O)Nc1sc3c(c1C(N)=O)CCC3)C2=O (stereo not drawn),6,6,0,21,86*,65*,-11,12*
CCCN(CCC)S(=O)(=O)c1ccc(C(=O)Nc2nnc(-c3cc(OC)cc(OC)c3)o2)cc1,-1,-3,-2,4,-7,.,.,.
Cc1ccc(C(C)C)c(OCc2ccc(C(=O)N/N=C/c3ccc(C(=O)O)cc3)cc2)c1,24,3,5,27,38,.,.,.
CCCC(=O)O[C@@H]1C[C@@H](C)N(C(=O)c2ccccc2)c2ccc(C)cc21,0,-3,2,-2,-12,.,.,.
O=C(CSc1ccc2nnc(-c3ccccc3)n2n1)NCc1ccco1,0,-4,4,11,55*,17,-24,.
O=C(c1ccncc1)N1CCN(S(=O)(=O)c2ccccc2Br)CC1,-1,1,0,0,-2,.,.,.
CCOC(=O)c1cnc(-c2ccccc2)nc1N1CCOCC1,0,-3,1,-3,1,.,.,.
C=CCn1c(SCC(=O)NCc2ccco2)nnc1C1CCCCC1,-1,-4,1,-2,-1,.,.,.

# Screens (PubChem BioAssay)
